From ChEMBL document CHEMBL2146426, “Antitubercular nitrofuran isoxazolines with improved pharmacokinetic properties” (Bioorg Med Chem, 2012)
≈ marks a conversion by molar mass, not a printed value.

How the values were obtained:
[1] = Solubility of the compound at pH 7.4 after 18 hrs by UV spectrometry; assay type: physicochemical; conditions: buffer, pH 7.4
Outline: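 10 mM DMSO stocks diluted 100-fold in system solution buffer pH 7.4 and held 18 h at room temperature. Filtered, diluted 1:1 with isopropanol and measured by UV (230–500 nm). Compared against a 600-fold diluted reference in buffer/isopropanol. Triplicates.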

[2] = Plasma protein binding in mouse at 10 uM after 4 hrs by LC/MS analysis; assay type: ADME, cell-free; conditions: read-out: PPB (converted)
Outline: (§1)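 Compound at 10 µM (0.1% DMSO) in mouse or human plasma. Rapid equilibrium dialysis (MWCO 8K) against DPBS pH 7.4, 4 h at 37°C with orbital shaking. Both chambers matrix-matched, precipitated with acetonitrile containing warfarin internal standard, quantified by LC–MS. %Free = buffer/plasma × 100; %Bound = 100 − %Free.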

[3] = Plasma protein binding in human at 10 uM after 4 hrs by LC/MS analysis; assay type: ADME, cell-free; conditions: read-out: PPB (converted); outline: as §1
[4] = tested on: Staphylococcus aureus; assay: Antibacterial activity against Staphylococcus aureus ATCC 29213 after overnight incubation by microbroth dilution technique; assay type: functional
Outline: (§2)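 Two-fold serial broth dilutions per CLSI; inoculum about 10^5 CFU/mL; top final drug concentration 200 µg/mL; incubated aerobically overnight at 37°C. MIC read visually as the lowest concentration with no visible growth.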

[5] = tested on: Streptococcus pyogenes; assay: Antibacterial activity against Streptococcus pyogenes ATCC 700294 after overnight incubation by microbroth dilution technique; assay type: functional; outline: as §2
[6] = tested on: Streptococcus pneumoniae; assay: Antibacterial activity against Streptococcus pneumoniae DAW27 after overnight incubation by microbroth dilution technique; assay type: functional; outline: as §2
[7] = tested on: Enterococcus faecalis; assay: Antibacterial activity against Enterococcus faecalis ATCC 3186 after overnight incubation by microbroth dilution technique; assay type: functional; outline: as §2
[8] = tested on: Bacillus subtilis; assay: Antibacterial activity against Bacillus subtilis ATCC 23857 after overnight incubation by microbroth dilution technique; assay type: functional
Outline: (§3)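 Non-mycobacterial strains: two-fold serial dilutions in broth by CLSI microbroth dilution. Inoculum about 10^5 cfu/mL; top final drug concentration 200 µg/mL. Aerobic incubation at 37°C overnight. MIC read visually as the lowest concentration with no visible growth.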

[9] = tested on: Bacillus anthracis; assay: Antibacterial activity against Bacillus anthracis Sterne 34F2 after overnight incubation by microbroth dilution technique; assay type: functional; outline: as §3
[10] = tested on: Escherichia coli; assay: Antibacterial activity against Escherichia coli K12 after overnight incubation by microbroth dilution technique; assay type: functional; conditions: K-12; outline: as §3
[11] = Half life in mouse liver microsomes; assay type: ADME, Microsome
Outline: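 Mouse liver microsomes at 0.6381 mg/mL protein in 0.1 M potassium phosphate pH 7.4 with EDTA. Reaction started with NADPH regenerating system at 37°C; six time points including 0, triplicate wells. Quenched in cold acetonitrile with warfarin internal standard, analysed by LC–MS. Half-life from a first-order least-squares fit.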

[12] = Half life in human liver microsomes; assay type: ADME, Microsome
[13] = Apparent permeability of the compound from apical to basal side of human Caco2 cells at 50 umol/L after 2 hrs by UPLC/MS analysis; assay type: ADME, cell-based; conditions: Caco-2
Outline: (§4)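 Caco-2 monolayers grown 7 days on Transwell inserts, washed with HBSS/HEPES pH 7.4. Compound at 50 µmol/L added apically or basolaterally, then 2 h at 37°C. Receiver side sampled and quantified by UPLC/MS. Papp = (dQ/dt)/(A×C0), triplicates.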

[14] = Apparent permeability of the compound from basal to apical side of human Caco2 cells at 50 umol/L after 2 hrs by UPLC/MS analysis; assay type: ADME, cell-based; conditions: Caco-2; outline: as §4
[15] = Cmax in Sprague-Dawley rat at 10 mg/kg, iv; assay type: ADME, organism-based; design: dose 10 mg/kg, route intravenous; conditions: in vivo
Outline: (§5)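 Rats, n=5, given 10 mg/kg IV via femoral vein catheter. Vehicle was 2% ethanol/saline or 30% DMSO/30% propylene glycol/20% PEG 3000/20% saline, depending on compound. Plasma sampled 0–48 h and urine collected in intervals to 48 h; both assayed by LC-MS/MS after acetonitrile precipitation. Non-compartmental analysis: CL = dose/AUC0-∞; fe = cumulative unchanged urinary amount/dose.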

[16] = AUC (0 to infinity) in Sprague-Dawley rat at 10 mg/kg, iv; assay type: ADME, organism-based; design: time infinity, dose 10 mg/kg, route intravenous; conditions: plasma; outline: as §5
[17] = Half life in Sprague-Dawley rat at 10 mg/kg, iv; assay type: ADME, organism-based; design: dose 10 mg/kg, route intravenous; conditions: in vivo; outline: as §5
[18] = Clearance in Sprague-Dawley rat at 10 mg/kg, iv; assay type: ADME, organism-based; design: dose 10 mg/kg, route intravenous; conditions: in vivo; outline: as §5
[19] = Volume of distribution in Sprague-Dawley rat at 10 mg/kg, iv; assay type: ADME, organism-based; design: dose 10 mg/kg, route intravenous; conditions: in vivo; outline: as §5
[20] = Drug excretion in Sprague-Dawley rat urine at 10 mg/kg, iv; assay type: ADME, organism-based; design: dose 10 mg/kg, route intravenous; conditions: read-out: Drug excretion; outline: as §5
[21] = tested on: Rattus norvegicus; assay: Oral bioavailability in Sprague-Dawley rat at 100 mg/kg; assay type: ADME, organism-based; conditions: in vivo
Outline: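 Fasted rats, n=5, dosed 100 mg/kg by oral gavage. Vehicle was 2% methanol, 60:40 PEG 3000/water or 10% vitamin E TPGS, depending on compound. Plasma sampled to 48 h and assayed by LC-MS/MS. F = (AUCoral×DoseIV)/(AUCIV×Doseoral), referenced to 10 mg/kg IV.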

[22] = tested on: Vero; assay: Cytotoxicity against african green monkey Vero cells after 72 hrs by MTT assay; assay type: cell-based; conditions: Chlorocebus sabaeus
Outline: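 Vero cells in DMEM with 10% FBS, seeded at ~10% confluency and left to adhere overnight. Two-fold serial dilutions applied for 72 h at 37°C, 5% CO2. MTT read-out at 570 nm after overnight solubilization.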

[23] = tested on: Rattus norvegicus; assay: Toxicity in Sprague-Dawley rat assessed as seizures at 10 mg/kg, iv; assay type: organism-based; design: dose 10 mg/kg, route intravenous; conditions: in vivo
Outline: (§6)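 Observed during rat IV pharmacokinetic study (n=5). Single 10 mg/kg dose via femoral vein catheter, flushed with heparinized locking solution. Vehicle was 2% ethanol/saline or 30% DMSO/30% propylene glycol/20% PEG 3000/20% saline. Animals followed with serial blood sampling to 48 h.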

[24] = tested on: Rattus norvegicus; assay: Toxicity in Sprague-Dawley rat assessed as mortality at 10 mg/kg, iv; assay type: organism-based; design: dose 10 mg/kg, route intravenous; conditions: in vivo; outline: as §6
[25] = tested on: Rattus norvegicus; assay: Toxicity in Sprague-Dawley rat assessed as mortality at 100 mg/kg, po; assay type: organism-based; design: dose 100 mg/kg, route oral; conditions: in vivo
Outline: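 Observed during rat oral pharmacokinetic study (n=5). Overnight-fasted animals, water ad libitum, received 100 mg/kg by oral gavage. Vehicle was compound-dependent: 2% methanol (sonicated), 60:40 PEG 3000/water, or 10% vitamin E TPGS. Animals followed with sampling to 48 h.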

SMILES	solubility at 18 h [1] [µg/mL]	fraction unbound at 4 h, 10 µM [2]	fraction unbound at 4 h, 10 µM [3]	MIC [4] [µg/mL]	MIC [5] [µg/mL]	MIC [6] [µg/mL]	MIC [7] [µg/mL]	MIC [8] [µg/mL]	MIC [9] [µg/mL]	MIC [10] [µg/mL]	half-life [11] [h]	half-life [12] [h]	Papp A→B at 2 h, 50 µM [13] [×10⁻⁶ cm/s]	Papp B→A at 2 h, 50 µM [14] [×10⁻⁶ cm/s]	further results
O=[N+]([O-])c1ccc(C2=NOC(c3ccc(N4CCOCC4)c(F)c3)C2)o1 (stereo unspecified)	3.2 (≈ 8.86 µM)	0.061	0.066	25 (≈ 69.2 µM)	200 (≈ 554 µM)	200 (≈ 554 µM)	200 (≈ 554 µM)	200 (≈ 554 µM)	12.5 (≈ 34.6 µM)	> 200					
CN1CCN(c2ccc(C3CC(c4ccc([N+](=O)[O-])o4)=NO3)cn2)C(=O)C1 (stereo unspecified)	28.9 (≈ 77.8 µM)	0.402	0.511	12.5 (≈ 33.7 µM)	50 (≈ 135 µM)	50 (≈ 135 µM)	100 (≈ 269 µM)	25 (≈ 67.3 µM)	25 (≈ 67.3 µM)	50 (≈ 135 µM)	0.35	4.24	36.6	33.3	
O=C1COCCN1c1ccc(C2CC(c3ccc([N+](=O)[O-])o3)=NO2)cc1F (stereo unspecified)	12.6 (≈ 33.5 µM)	0.203	0.292	6.25 (≈ 16.7 µM)	100 (≈ 266 µM)	200 (≈ 533 µM)	200 (≈ 533 µM)		25 (≈ 66.6 µM)	> 200	1.38	8.31	15.4	42.4	
CN1CCN(c2ccc(C3CC(c4ccc([N+](=O)[O-])o4)=NO3)cc2F)C(=O)C1 (stereo unspecified)	29.2 (≈ 75.2 µM)	0.172	0.391	6.25 (≈ 16.1 µM)	50 (≈ 129 µM)	50 (≈ 129 µM)	100 (≈ 257 µM)		25 (≈ 64.4 µM)	200 (≈ 515 µM)	0.62	4.81	27	38.6	
O=C1COCCN1c1ccc(C2CC(c3ccc([N+](=O)[O-])o3)=NO2)cc1 (stereo unspecified)	25.9 (≈ 72.4 µM)	0.34	0.357	6.25 (≈ 17.5 µM)	100 (≈ 280 µM)	200 (≈ 560 µM)	> 200	6.25 (≈ 17.5 µM)	25 (≈ 70 µM)	25 (≈ 70 µM)	1.4	10	12.6	56.5	
O=[N+]([O-])c1ccc(C2=NOC(c3ccc(N4CCOCC4)nc3)C2)o1 (stereo unspecified)	14.1 (≈ 40.9 µM)	0.047	0.033	12.5 (≈ 36.3 µM)	25 (≈ 72.6 µM)				25 (≈ 72.6 µM)	> 200	1.23	3.37	6.47	14.2	Cmax [15]: 2730 ng/mL; AUC(0-inf) [16]: 3360 ng·h/mL; half-life [17]: 0.72 h; clearance [18]: 50.3 mL/min/kg; Vd [19]: 2.86 L/kg; dose excreted [20]: 0.02%; F [21]: 47.9%; IC50 [22]: 3.2 µg/mL (≈ 9.29 µM); Activity [23]: Non-toxic; Activity [24]: Non-toxic; Activity [25]: Non-toxic
